RAM inhibit: blocks the yeast RAM network. S. cerevisiae dse1pr::URA3 reporter, 5-FOA growth OD615, 2 d; analog-sensitive cbk1-as2 kinase mutant strain. 190,000 compounds, 1.8% hits. inhibition, % at 50 µM. AID 868;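 active = inhibition above a set limit, 3 SD over mean compound inhibition, cut at about 8.4% in these data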;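 also: 0% = DMSO-only wells with no growth and 100% = 10 µM 1-NA-PP1 full growth; inhibition rescues growth on 5-FOA so higher OD means more RAM inhibition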
BB579 growth dn: reduces growth of yeast BB579 in restrictive medium | S. cerevisiae BB579 growth, OD615, 48 h | inhibition, % at 10 µM | 140,000 compounds, 0.51% hits | AID 804;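 active = inhibition above a set limit, 3 SD over the mean compound inhibition, cut at about 44% in these data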
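Test system: Saccharomyces cerevisiae DeaD strain BB579, replicative lifespan model yeast | Buffer or medium: Restrictive CSMM-D medium | Doses: One dose, 10 µM compound with 0.25% DMSO | Incubation: 48 h exposure, 30 °C | Detection: Culture absorbance at 615 nm | Control set: Amphotericin B at 10 µg/mL as positive control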
TNAP act hiacc: TNAP (human) activation, high acceptor | purified TNAP, CDP-star luminescence, 1 M DEA, 30 min; hits give high values; 0 = EDTA background, 1 = DMSO-only activity | P05186 | 200,000 tested, under 10 active | activation factor at 20 µM | AID 1136;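 active = activation factor at least 2 at 20 µM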
Target sequence (P05186 whole entry, looked up): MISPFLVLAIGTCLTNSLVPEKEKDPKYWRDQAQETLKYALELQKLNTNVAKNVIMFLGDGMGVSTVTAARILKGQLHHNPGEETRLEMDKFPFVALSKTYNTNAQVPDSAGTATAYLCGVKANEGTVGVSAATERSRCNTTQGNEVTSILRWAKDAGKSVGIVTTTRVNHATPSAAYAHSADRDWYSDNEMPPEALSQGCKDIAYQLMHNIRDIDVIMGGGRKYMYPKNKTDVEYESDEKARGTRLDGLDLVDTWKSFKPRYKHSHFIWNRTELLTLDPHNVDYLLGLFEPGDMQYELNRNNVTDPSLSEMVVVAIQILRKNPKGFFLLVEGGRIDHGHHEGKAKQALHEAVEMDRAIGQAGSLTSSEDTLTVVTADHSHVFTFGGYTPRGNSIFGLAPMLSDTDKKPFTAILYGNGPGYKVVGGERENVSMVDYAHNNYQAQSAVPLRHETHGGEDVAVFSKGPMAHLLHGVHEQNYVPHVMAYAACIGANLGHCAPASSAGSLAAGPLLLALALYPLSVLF
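system = human TNAP | amount = enzyme diluted 1/800 final | reagent = 100 µM CDP-star substrate | signal = luminescent substrate turnover signal | dosing = one dose, 20 µM | benchmarks = EDTA negative control, DMSO positive control | measure = activation factor | timing = 30 min reaction, room temperature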
TNAP inh noacc: blocks human TNAP activity with no phosphate acceptor present | inhibition, % at 20 µM | AID 1012 | purified TNAP, CDP-star luminescence, 30 min | 200,000 compounds, 0.26% hits | P05186;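 active = tissue-nonspecific alkaline phosphatase inhibition above about 50% at 20 µM in the single-dose screen, limit read from the data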;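 also: 0% = DMSO negative control and 100% = EDTA positive control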
Yeast lifespan up: yeast lifespan extension. 130,000 compounds, 0.68% hits. S. cerevisiae growth with nicotinamide, OD615; deaD strain in restrictive glucose medium. inhibition of the nicotinamide effect, % at 10 µM;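 active = inhibition above a set limit, placed 3 SD over the median of all compounds, cut at about 26% in these data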;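 also: 0% = nicotinamide-treated wells and 100% = cells grown without nicotinamide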
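Measured by: optical density (absorbance) at 615 nm; System: modified budding yeast, DeaD strain; Medium: restrictive CSMM-D dextrose medium; Timing: 4 h preincubation then 48 h treatment at 30 °C.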
TNAP inh hi DEA: blocks human TNAP under high phosphate acceptor concentration. P05186. purified TNAP, CDP-star luminescence, 1 M DEA. inhibition, % at 20 µM. 200,000 compounds, 0.03% hits;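 active = over 50% inhibition of tissue-nonspecific alkaline phosphatase at 20 µM in the single-dose screen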;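 also: plate controls were DMSO wells for no effect and EDTA-quenched wells as full inhibition for full effect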
Numbers without * were called inactive; x = not tested or not shown. This is a sample that favours compounds with a hit; in the whole collection about 2.8% have one here.

SMILES	RAM inhibit	BB579 growth dn	TNAP act hiacc	TNAP inh noacc	Yeast lifespan up	TNAP inh hi DEA
C=CCN1C(=O)C(Cc2ccc(F)cc2)S/C1=N/N=C/c1ccco1 (stereo unspecified)	4	-16	1	19	-1	3
CC(C)(C)NC(=O)CSc1nc2ccc(NC(=O)CSc3nnnn3Cc3ccccc3)cc2s1	4	-46	1	-11	-9	-4
CC1CCc2cccc3c2N1c1cc(C#N)c(C#N)cc1O3 (stereo unspecified)	2	-15	1	-4	-23	1
Cc1ccc(/C=C2\SC(=S)N(CCCC(=O)Nc3ccccn3)C2=O)cc1	4	-51	1.1	8	4	-5
O=C(NCc1ccccc1)C1=C[C@@H](c2coc3ccccc3c2=O)C[C@@H](OCc2ccc(CO)cc2)O1	8.5*	x	1.1	25	x	-7
CCCCCCCC(=O)N/N=C(\C)c1ccc(O)cc1O	-1	-11	1	-2	-1	-1
COc1ccc(/C=C2\SC(=N)N(c3nccs3)C2=O)cc1OC	-1	-28	0.9	-55	38*	10
Cc1c2cccn2cc[n+]1C	1	-32	1	-14	16	-3
CCOP(=O)(OCC)C(Nc1cccc(C(F)(F)F)c1)c1ccc(C)cc1 (stereo unspecified)	5	5	1	-15	1	-4
CCCCOc1ccc(C(=O)Nc2ccc(C)cc2[N+](=O)[O-])cc1	9.1*	-1	1	-11	-1	-1
O=C(CN1CCN(S(=O)(=O)c2ccccc2F)CC1)Nc1ccccc1C(=O)c1ccccc1	11*	x	1	-2	x	-4
O=C(CCc1ccc(S(=O)(=O)NC2CCCCC2)cc1)Nc1ccccc1	5	-85	1	-5	-4	-2
COc1ccc(C(=O)NC(=S)Nc2cccc(NC(=O)c3ccco3)c2)cc1[N+](=O)[O-]	2	-8	1	-1	-6	3
COc1ccccc1OCCC(=O)OCC(=O)NCc1ccc(Cl)cc1	2	x	1	-4	x	2
C[C@H](NC(=O)c1nc[nH]c1C(=O)N[C@@H](Cc1ccccc1)C(=O)OCc1ccccc1)c1ccccc1	8.6*	x	1	-6	x	-1
Cc1nc([N+](=O)[O-])c(C(=O)OCc2ccc(C#N)cc2)n1C	4	x	1	-6	x	2
COCCCNC(CC(=O)Nc1ccc(OC)cc1OC)C(=O)O (stereo unspecified)	3	-22	1	-10	101*	-2
CCCOC(=O)c1cccc(NC(=O)COc2ccc([N+](=O)[O-])cc2)c1	10*	-8	1	5	-3	-2
COc1ccc(CCNC(=O)c2n[nH]c3ccccc23)cc1	2	x	1.1	-102	x	-6
Cn1c(=O)[nH]c(=O)c2c1nc(Br)n2CC(O)c1ccccc1 (stereo unspecified)	0	-11	1.1	4	-6	-9
Cc1ccc(N/N=C/c2cccnc2)cc1	0	92*	1	-4	-8	5
COc1ccc2c(c1)CCc1c-2n[nH]c1C(=O)O	1	-33	1	86*	-5	-3
COc1cccc(Nc2nc(=O)[nH]nc2C)c1	1	-9	1	-16	-13	-4
N#Cc1ccccc1Cn1cc(/C=C/[N+](=O)[O-])c2ccccc21	6	-2	1	4	35*	3
CC(C)c1ccc2c(c1)C(c1ccc(N3CCOCC3)cc1)=NNC(c1cccs1)=N2	8	-34	1.1	-7	1	-6
SMILES	RAM inhibit	BB579 growth dn	TNAP act hiacc	TNAP inh noacc	Yeast lifespan up	TNAP inh hi DEA
COCCNS(=O)(=O)c1cc(C(=O)O)ccc1OC	0	x	1	-6	x	-3
COc1ccc(OCCSc2nnc(C(C)NC(=O)c3ccccc3F)n2C)cc1 (stereo unspecified)	-1	x	1	-13	x	-1
COc1ccc(N2Cc3cccc(C(=O)O)c3C2=O)cc1	2	9	1.1	-10	29*	-5
CCCN1Cc2cccc(C(=O)N3CCN(c4ccc(OC)cc4)CC3)c2C1=O	1	x	1.1	-16	x	-6
COc1ccc(OC)c(NC(=O)c2ccno2)c1	1	x	1	-13	x	-3
O=C(Nc1nnc(-c2ccco2)o1)C1CC1	3	x	1	-13	x	-5
C=CCN1C(=O)C(Cc2ccc(Br)cc2)S/C1=N\N=C\c1ccco1 (stereo unspecified)	10.0*	-68	1	-10	7	-3
CCCc1[nH]n(-c2ccc([N+](=O)[O-])cc2)c(=O)c1C=NCCCn1ccnc1	2	x	0.9	5	x	5
Cc1ccc(-c2cc(C(=O)N3N=C(C(F)F)CC3(O)C(F)F)c3ccccc3n2)cc1C (stereo unspecified)	-1	68*	1	-10	-8	3
CCS(=O)(=O)c1ccc2oc(SCC(=O)NCCc3ccc(F)cc3)nc2c1	1	x	1	-6	x	2
Cc1cccc(-c2noc(CN(C(C)C)S(=O)(=O)c3ccc(F)cc3)n2)c1	8.5*	-62	1	-6	-2	-4
CCOC(=O)CS(=O)(=O)c1nc(-c2ccc(F)cc2)cc(C(F)(F)F)n1	-1	-44	1	-12	67*	-5
COc1ccccc1C1C([N+](=O)[O-])=CC([N+](=O)[O-])=CN1C (stereo unspecified)	1	-22	0.9	22	-2	7
Cc1ccc(NC(=O)c2cncc(Br)c2)c([N+](=O)[O-])c1	3	-32	1	-2	-2	0
Cn1c(SCC(=O)N2CCCC2=O)nnc1-c1ccccc1F	0	x	1	-2	x	0
CCCn1ncc(OC)c(Cl)c1=O	1	-23	1	-12	-18	-4
CCCCN(C)C(=O)c1oc2ccc(S(=O)(=O)N3CCCCCC3)cc2c1C	9.8*	-23	0.9	-4	28	6
O=[N+]([O-])c1cc(C(F)(F)F)cc([N+](=O)[O-])c1NCCCNc1ccc([N+](=O)[O-])c2cccnc12	9.0*	-34	0.9	4	10	14
Nc1nonc1C(=O)NCCN=Cc1ccccc1O	3	0	1	-7	-8	2
CCN(CC)S(=O)(=O)c1ccc2oc(SCc3ccc(F)cc3)nc2c1	10.0*	-56	1	-8	0	-4
Cc1cccc(CC2S/C(=N/N=C/c3ccco3)N(c3ccccc3)C2=O)c1 (stereo unspecified)	11*	-35	1	-8	0	-2
COc1cccc(OCCNc2cc(N3CCCCC3)ccc2[N+](=O)[O-])c1	10*	-26	0.9	-1	-12	7
Cc1ccc(S(=O)(=O)N2CCC(=O)N(C(COCc3ccc(C(F)(F)F)cc3)Cc3ccccc3)CC2)cc1 (stereo unspecified)	10*	-32	1	-4	2	-3
COc1cc(C(=O)NCc2nnc(SCC(=O)N3CCc4ccccc43)o2)cc(OC)c1OC	4	-6	1.1	-14	-2	-6

Compound activity from PubChem.
